According to ChEMBL document CHEMBL1122747, “Potential antitumor agents. 42. Structure-activity relationships for acridine-substituted dimethyl phosphoramidate derivatives of 9-anilinoacridine” (J Med Chem, 1984):

How the values were obtained:
[1] = Binding affinity towards poly[d(A-T)] (fluorometric method); format: ADME
Outline: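 Log R for binding to poly[d(A-T)] measured fluorometrically, corrected for quenching.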

P388 [2] = assay: Dose of drug needed to provide a percentage increase in life span of tumor-bearing mice in vivo of […]% compared to untreated controls after inoculation of 10e6 P388 leukemia cells; h=ILS of >50% could not be obtained at any dose level; format: functional, organism-based; settings: Mus musculus
P388 [3] = assay: In vivo inhibition of P388 in mice for optimal (highest nonacutely toxic) dose (OD); format: functional, Mus musculus
Outline: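 F1 (DBA/2J × C57BlJ) mice, 19-21 g, either sex, inoculated with 10^6 P388 leukemia cells on day 0. Drug given ip in 0.1 mL 30% aqueous ethanol on days 1, 5 and 9, as a solution or, at highest doses, as a sonicated suspension. Doses stepped down from a toxic level at 0.67-fold intervals. Groups of six mice; ILS relative to 20-30 controls. OD is the highest nonacutely toxic daily dose.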

L1210 = assay: In vitro test for 50% reduction of cell number (of control) after 70 hr incubation with cultures of murine L1210 leukemia cells; format: functional; settings: Mus musculus, L1210, 70 h; read-out: ID50 (the source's name)
[4] = Lipophilicity (Rm) (liquid chromatography); format: physicochemical
Outline: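 Rm is measured for drug cations at pH 2 by liquid-liquid chromatography on a cellulose support.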

P388 [5] = assay: In vivo tumor cell selectivity (ILSmax values)for percentage increase in life span of treated animals over that of P388 tumor bearing untreated control animals; format: functional, Mus musculus
P388 [6] = assay: In vivo dose of drug needed for a percentage increase of 50% in life span of tumor-bearing mice compared to untreated controls after inoculation of 10e6 P388 leukemia cells; format: functional, Mus musculus

Row | SMILES | Log K [1] | D50 (P388 [2]) | OD (P388 [3]) [mg/kg/day] | IC50 (L1210) [nM] | Rm [4] | Activity (P388 [5]) [%] | D50 (P388 [6]) [mg/kg/day]
1 | COc1ccc2nc3ccccc3c(Nc3ccc(NP(=O)(OC)OC)cc3)c2c1 | 6.25 | ILS not obtained | 45 | 920 | 0.29 | 38 | –
2 | COc1cc(NP(=O)(OC)OC)ccc1Nc1c2ccccc2nc2ccc(C)cc12 | 5.28 | ILS not obtained | 30 | 985 | 0.55 | 25 | –
3 | COP(=O)(Nc1ccc(Nc2c3ccccc3nc3cc(Cl)ccc23)cc1)OC | 7 | – | 45 | 16 | 0.46 | 62 | 35
4 | COc1cc(NP(=O)(OC)OC)ccc1Nc1c2ccccc2nc2ccccc12 | 5.64 | – | 8.9 | 70 | 0.47 | 67 | 3.5
5 | COP(=O)(Nc1ccc(Nc2c3ccccc3nc3ccc(C)cc23)cc1)OC | 6.09 | ILS not obtained | 20 | 286 | 0.43 | 36 | –
6 | Cc1ccc2nc3ccccc3c(Nc3ccc(NS(C)(=O)=O)cc3)c2c1 | 5.7 | ILS not obtained | 100 | 680 | 0.14 | 39 | –
7 | COc1cc(NP(=O)(OC)OC)ccc1Nc1c2ccccc2nc2c(OC)cccc12 | 6.09 | – | 9 | 12 | 0.47 | 76 | 6
8 | CS(=O)(=O)Nc1ccc(Nc2c3ccccc3nc3cc(N)ccc23)cc1 | 6.82 | – | 8.9 | 10 | -0.18 | 67 | 8
9 | COc1cc(NP(=O)(OC)OC)ccc1Nc1c2ccccc2nc2cc(Cl)ccc12 | 6.4 | – | 13.3 | 12 | 0.61 | 91 | 5.5
10 | CS(=O)(=O)Nc1ccc(Nc2c3ccccc3nc3cc(Cl)ccc23)cc1 | 6.89 | – | 65 | 50 | 0.14 | 53 | 60
11 | COP(=O)(Nc1ccc(Nc2c3ccccc3nc3ccccc23)cc1)OC | 6.26 | – | 45 | 15 | 0.34 | 107 | 15
12 | Cc1cccc2c(Nc3ccc(NS(C)(=O)=O)cc3)c3ccccc3nc12 | 6.52 | – | 66 | 17 | 0.07 | 75 | 50
13 | COc1cc(NS(C)(=O)=O)ccc1Nc1c2ccccc2nc2cc(Br)ccc12 | 6.29 | – | 20 | 50 | 0.34 | 133 | 4
14 | CS(=O)(=O)Nc1ccc(Nc2c3ccccc3nc3ccccc23)cc1 | – | – | 150 | 35 | 0 | 102 | 35
15 | CS(=O)(=O)Nc1ccc(Nc2c3ccccc3nc3cc([N+](=O)[O-])ccc23)cc1 | 6.51 | ILS not obtained | 8.9 | 90 | -0.18 | 43 | –
16 | COc1cc(NS(C)(=O)=O)ccc1Nc1c2ccccc2nc2cc(Cl)ccc12 | 6.06 | – | 20 | 70 | 0.32 | 232 | 5
17 | COP(=O)(Nc1ccc(Nc2c3ccccc3nc3c(C)cccc23)cc1)OC | 6.75 | – | 20 | 9 | 0.46 | – | 9
18 | CNC(=O)c1cccc2c(Nc3ccc(NP(=O)(OC)OC)cc3)c3ccccc3nc12 | 6.46 | – | 66 | 97 | 0.18 | 56 | 60

Row | SMILES | Log K [1] | D50 (P388 [2]) | OD (P388 [3]) [mg/kg/day] | IC50 (L1210) [nM] | Rm [4] | Activity (P388 [5]) [%] | D50 (P388 [6]) [mg/kg/day]
19 | COc1cc(NP(=O)(OC)OC)ccc1Nc1c2ccccc2nc2c(C)cccc12 | 6.16 | – | 8.9 | 18 | 0.44 | – | 3
20 | COP(=O)(Nc1ccc(Nc2c3ccccc3nc3cc(Br)ccc23)cc1)OC | 6.56 | – | 65 | 15 | 0.47 | 110 | 20
21 | COP(=O)(Nc1ccc(Nc2c3ccccc3nc3cc(C)ccc23)cc1)OC | 6.77 | – | 20 | 7 | 0.49 | 84 | 6
22 | COc1cc(NS(C)(=O)=O)ccc1Nc1c2ccccc2nc2ccccc12 [AMSACRINE] | 5.57 | – | – | – | 0.18 | 58 | 3
23 | COc1cccc2c(Nc3ccc(NP(=O)(OC)OC)cc3)c3ccccc3nc12 | 6.53 | – | 45 | 20 | 0.33 | 50 | 45
24 | COP(=O)(Nc1ccc(Nc2c3ccccc3nc3cc(S(C)(=O)=O)ccc23)cc1)OC | 5.63 | ILS not obtained | 150 | > 1500 | -0.14 | – | –
25 | COc1cc(NP(=O)(OC)OC)ccc1Nc1c2ccccc2nc2cc(Br)ccc12 | 6.44 | – | 13.3 | 5 | 0.57 | 83 | 4
26 | CNC(=O)c1cccc2c(Nc3ccc(NS(C)(=O)=O)cc3OC)c3ccccc3nc12 | 5.54 | – | 30 | 270 | 0.06 | 127 | 8
27 | COP(=O)(Nc1ccc(Nc2c3ccccc3nc3cc(N)ccc23)cc1)OC | 6.9 | – | 5.9 | 385 | 0.06 | 58 | 5
28 | COc1cc(NS(C)(=O)=O)ccc1Nc1c2ccccc2nc2c(OC)cccc12 | 5.94 | – | 30 | 40 | 0.19 | 139 | 8
29 | CNC(=O)c1cccc2c(Nc3ccc(NP(=O)(OC)OC)cc3OC)c3ccccc3nc12 | 5.94 | – | 30 | 18 | 0.28 | – | 13
30 | CNC(=O)c1cccc2c(Nc3ccc(NS(C)(=O)=O)cc3)c3ccccc3nc12 | 6.22 | ILS not obtained | 150 | 245 | -0.1 | 41 | –
31 | Cc1ccc2c(Nc3ccc(NS(C)(=O)=O)cc3)c3ccccc3nc2c1 | 6.41 | – | 50 | 8 | 0.24 | 73 | 27
32 | COc1cc(NS(C)(=O)=O)ccc1Nc1c2ccccc2nc2c(C)cccc12 | 6.03 | – | 20 | 30 | 0.25 | 172 | 4
33 | CS(=O)(=O)Nc1ccc(Nc2c3ccccc3nc3cc(Br)ccc23)cc1 | 6.93 | ILS not obtained | 100 | 16 | 0.16 | 33 | –
34 | COc1cccc2c(Nc3ccc(NS(C)(=O)=O)cc3)c3ccccc3nc12 | 6.24 | – | 150 | 45 | 0.01 | 58 | 125
35 | COP(=O)(Nc1ccc(Nc2c3ccccc3nc3cc([N+](=O)[O-])ccc23)cc1)OC | 6.73 | ILS not obtained | 8.9 | 74 | 0.14 | 22 | –
36 | COc1cc(NS(C)(=O)=O)ccc1Nc1c2ccccc2nc2ccc(C)cc12 | 5.35 | ILS not obtained | 69 | 1400 | 0.4 | 34 | –
